Experiments:
COX-1 (ovine) = molecular target: T1, COX-1 (ovine) (Ovis aries, UniProt P05979); experiment: COX Fluorescent Inhibitor Screening Assay Kit, COX-1; format: biochemical
T1 sequence (P05979 25-600): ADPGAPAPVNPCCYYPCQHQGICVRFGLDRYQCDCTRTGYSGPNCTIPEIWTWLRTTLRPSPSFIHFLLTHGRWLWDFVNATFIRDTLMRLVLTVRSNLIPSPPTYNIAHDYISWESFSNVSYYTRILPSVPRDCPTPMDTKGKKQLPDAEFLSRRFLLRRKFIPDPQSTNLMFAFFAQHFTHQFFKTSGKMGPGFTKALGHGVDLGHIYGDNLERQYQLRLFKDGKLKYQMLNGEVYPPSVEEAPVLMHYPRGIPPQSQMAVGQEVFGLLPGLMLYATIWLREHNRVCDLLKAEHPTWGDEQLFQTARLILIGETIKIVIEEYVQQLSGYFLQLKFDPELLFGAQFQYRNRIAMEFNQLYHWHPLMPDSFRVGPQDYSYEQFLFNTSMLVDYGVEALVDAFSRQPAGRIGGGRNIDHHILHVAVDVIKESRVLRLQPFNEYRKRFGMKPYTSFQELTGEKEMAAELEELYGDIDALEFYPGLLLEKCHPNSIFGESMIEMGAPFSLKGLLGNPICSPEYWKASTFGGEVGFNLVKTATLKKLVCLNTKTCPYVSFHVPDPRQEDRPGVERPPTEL

[1] = molecular target: T2, COX-2 (human recombinant) (Homo sapiens, UniProt P35354); experiment: COX Fluorescent Inhibitor Screening Assay Kit, COX-2; format: biochemical
T2 sequence (P35354 18-604): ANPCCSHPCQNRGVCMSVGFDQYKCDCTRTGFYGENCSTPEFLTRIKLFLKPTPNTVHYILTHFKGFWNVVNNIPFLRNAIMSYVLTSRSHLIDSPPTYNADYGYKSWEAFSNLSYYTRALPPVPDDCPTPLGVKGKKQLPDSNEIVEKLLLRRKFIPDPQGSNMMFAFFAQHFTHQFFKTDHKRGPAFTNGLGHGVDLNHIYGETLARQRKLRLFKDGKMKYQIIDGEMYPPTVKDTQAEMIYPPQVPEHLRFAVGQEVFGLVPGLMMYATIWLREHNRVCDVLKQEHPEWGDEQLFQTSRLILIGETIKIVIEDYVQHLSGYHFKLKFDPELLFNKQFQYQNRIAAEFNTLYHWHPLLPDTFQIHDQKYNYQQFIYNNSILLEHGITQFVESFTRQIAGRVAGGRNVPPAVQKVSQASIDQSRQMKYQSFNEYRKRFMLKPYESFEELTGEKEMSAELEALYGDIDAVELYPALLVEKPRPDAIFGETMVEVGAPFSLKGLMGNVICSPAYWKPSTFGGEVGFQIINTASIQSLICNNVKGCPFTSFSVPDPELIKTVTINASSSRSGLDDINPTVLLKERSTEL

[2] = system: cryopreserved human hepatocytes; experiment: Hepatocyte toxicity by WST-8 assay; format: cell-based; conditions: 200 μM, 2 h with shaking, relative to control (0.25 v/v% DMSO)
Procedure, shortened: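 Thawed cryopreserved human hepatocytes were kept at 37 °C in humidified 5% CO2 and seeded at 5.0 × 10^4 cells/well. Test compound was added in DMSO (final 0.25% v/v; DMSO-only control), then shaken 2 h. CCK-8 (WST-8) reagent was added for another 4 h. Absorbance was read at 450 nm (reference 600 nm), and viability was expressed relative to control.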

Structure (SMILES) | IC50 (COX-1 (ovine)) [µM] | IC50 [1] [µM] | COX-2 IC50 relative to that of DCF ([1]; ratio to DCF IC50) | cytotoxicity in cryopreserved human hepatocytes (cell viability, WST-8) [2] | COX-2 inhibition (in words) ([1]; up to a concentration of 100 μM)
O=C(O)Cc1ccccc1Nc1c(Cl)cc(F)cc1Cl [1b] | 0.67 | 27 |  |  | 
Fc1cc(Cl)c(Nc2ccc(F)cc2Cc2nnn[nH]2)c(Cl)c1 [3d] | > 100 | > 100 |  |  | 
O=C(O)C(F)(F)c1ccccc1Nc1c(Cl)cc(F)cc1Cl [2b] | > 100 | > 100 |  |  | 
O=C(O)Cc1cc(F)ccc1Nc1c(Cl)cc(F)cc1Cl [1d] | 0.73 | 26 |  |  | 
O=C(O)C(F)(F)c1cc(F)ccc1Nc1c(Cl)cccc1Cl [2c] | > 100 | 21 | three times higher | much weaker than that of DCF | 
O=C(O)C(F)(F)c1cc(F)ccc1Nc1c(Cl)cc(F)cc1Cl [2d] | > 100 | > 100 |  |  | 
O=S(=O)(O)Cc1ccccc1Nc1c(Cl)cccc1Cl [4a] | > 100 | > 100 |  |  | did not inhibit COX-2
